Laboratory results taken from ChEMBL document CHEMBL4038330, “Discovery of Potent Orally Active Protease-Activated Receptor 1 (PAR1) Antagonists Based on Andrographolide” (J Med Chem, 2017).

Columns and labels:
Plasma = experiment: Drug metabolism in Wistar rat plasma assessed as [M2-2H] metabolite formation at 5 mg/kg, po administered as single dose measured at 3 hrs post dose by LC-HRMS analysis; assay type: ADME, organism-based; details: in vivo
Procedure, shortened: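 Rats dosed orally at 10 mg/kg or 5 mg/kg. Plasma taken at 3.0 h after dosing. Parent and metabolites detected by extracted ion chromatograms.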

[1] = test system: collagen-stimulated platelet aggregation; experiment: Toxicity in guinea pig assessed as inhibition of collagen-stimulated platelet aggregation at 10 mg/kg, po pretreated for 2 hrs followed by collagen stimulation measured after 5 mins; assay type: organism-based, Cavia porcellus; details: in vivo
Cavia porcellus = experiment: In vivo antagonist activity at PAR1 in guinea pig assessed as inhibition of thrombin-stimulated platelet aggregation at 30 mg/kg, po pretreated for 2 hrs followed by thrombin stimulation measured after 5 mins; assay type: functional
[2] = test system: ADP-stimulated platelet aggregation; experiment: Toxicity in guinea pig assessed as inhibition of ADP-stimulated platelet aggregation at 30 mg/kg, po pretreated for 2 hrs followed by ADP stimulation measured after 5 mins; assay type: organism-based, Cavia porcellus; details: in vivo
[3] = test system: collagen-stimulated platelet aggregation; experiment: Toxicity in guinea pig assessed as inhibition of collagen-stimulated platelet aggregation at 30 mg/kg, po pretreated for 2 hrs followed by collagen stimulation measured after 5 mins; assay type: organism-based, Cavia porcellus; details: in vivo
[4] = AUC (0 to infinity) in Wistar rat at 1 mg/kg, iv administered as bolus dose measured up to 24 hrs post dose by HPLC-MS/MS analysis; assay type: ADME, organism-based; design: dose 1 mg/kg, time infinity, route intravenous; details: in vivo
Procedure, shortened: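 Male Wistar rats, n = 6 per group, dosed intragastrically at 5 mg/kg or intravenously at 1 mg/kg. Blood concentrations followed over 24 h. Parameters from non-compartmental analysis, reported as median ± SD.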

[5] = MRT (0 to infinity) in Wistar rat at 1 mg/kg, iv administered as bolus dose measured up to 24 hrs post dose by HPLC-MS/MS analysis; assay type: ADME, organism-based; details: in vivo
Procedure, shortened: (§1)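 Male Wistar rats, n = 6 per group, given 1 mg/kg intravenously or 5 mg/kg intragastrically. Blood concentrations followed over 24 h. Non-compartmental analysis; values as median ± SD. Bioavailability from oral versus intravenous exposure.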

Rattus norvegicus [6] = experiment: AUMC (0 to infinity) in Wistar rat at 5 mg/kg, po measured up to 24 hrs post dose by HPLC-MS/MS analysis; assay type: ADME, organism-based; details: in vivo; procedure, shortened: as §1
Rattus norvegicus [7] = experiment: VRT (0 to infinity) in Wistar rat at 5 mg/kg, po measured up to 24 hrs post dose by HPLC-MS/MS analysis; assay type: ADME, organism-based; details: in vivo
[8] = Apparent clearance in Wistar rat at 5 mg/kg, po measured up to 24 hrs post dose by HPLC-MS/MS analysis; assay type: ADME, organism-based; details: in vivo, read-out: CL(app) (converted); procedure, shortened: as §1

CC1CC[C@@H]2C(C)(C)[C@H](O)CC[C@@]2(C)[C@@H]1/C=C/c1ccc(-c2cccc(F)c2)cn1 (single isomer, unassigned)
Drug metabolism (Plasma): Metabolite_Detected
inhibition at 5 min [1]: 5.5%
inhibition in vivo at 30 mg/kg (Cavia porcellus): 99.8%
inhibition at 5 min [2]: 4.5%
inhibition at 5 min [3]: 6.8%
AUC(0-inf) [4]: 552 ng·h/mL
MRT inf [5]: 2 h
AUMC (Rattus norvegicus [6]): 8382 ng·h/mL
VRT (Rattus norvegicus [7]): 25 ha2
CL/F [8]: 75 mL/min/kg
